Data set [1] concerns MDA-MB-435. Nature of the data set: (§1) Cytotoxicity against human MDA-MB-435 cells assessed as growth inhibition after 48 hrs by SRB assay. The class given is functional. The following applies: MDA-MB-435, 48 h. On the technique in general: In SRB staining, fixed cells bind dye roughly in proportion to their protein.
The next data set concerns Hs-578T. The experiment in a line: Cytotoxicity against human Hs578T cells assessed as growth inhibition after 48 hrs by SRB assay. The class given is functional.
For a further data set, the system named is KM12. The experiment in a line: Cytotoxicity against human KM12 cells assessed as growth inhibition after 48 hrs by SRB assay. The class given is functional. To be noted: KM12, 48 h.
The next data set has as its system DU-145. The experiment in a line: Cytotoxicity against human DU145 cells assessed as growth inhibition after 48 hrs by SRB assay. The format is functional. To be noted: DU-145, 48 h.
A further data set deals with SNB-75. Nature of the data set: Cytotoxicity against human SNB75 cells assessed as growth inhibition after 48 hrs by SRB assay. The class given is functional. The following applies: SNB-75, 48 h.
The next data set deals with SK-MEL-5. Nature of the data set: Cytotoxicity against human SK-MEL-5 cells assessed as growth inhibition after 48 hrs by SRB assay. The format is functional. To be noted: SK-MEL-5, 48 h.
The subject of another data set is SNB-19. The experiment in a line: Cytotoxicity against human SNB19 cells assessed as growth inhibition after 48 hrs by SRB assay. The class given is functional. The following applies: SNB-19, 48 h.
The test system of the next data set is SK-MEL-28. Nature of the data set: Cytotoxicity against human SK-MEL-28 cells assessed as growth inhibition after 48 hrs by SRB assay. The class given is functional. The following applies: SK-MEL-28, 48 h.
Another data set relates to NCI-H226. Nature of the data set: Cytotoxicity against human NCI-H226 cells assessed as growth inhibition after 48 hrs by SRB assay. The class given is functional. The following applies: NCI-H226, 48 h.
For the next data set, the system named is IGROV-1. The experiment in a line: Cytotoxicity against human IGROV1 cells assessed as growth inhibition after 48 hrs by SRB assay. The following applies: IGROV-1, 48 h. The class given is functional.
Another data set has as its system RPMI-8226. The experiment in a line: Cytotoxicity against human RPMI8226 cells assessed as growth inhibition after 48 hrs by SRB assay. The following applies: RPMI-8226, 48 h. The class given is functional.
Data set [2] can be described thus: Induction of microtubule depolymerization in rat A10 cells after 18 hrs by indirect immunofluorescence assay. The class given is cell-based. In a few lines: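 A-10 cells were exposed to vehicle or compound for 18 h, fixed, and microtubules were visualized by indirect immunofluorescence. EC50 is the concentration causing about 50% microtubule loss, from at least three independent experiments.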

The next data set deals with PC-3. The experiment in a line: Cytotoxicity against human PC3 cells assessed as growth inhibition after 48 hrs by SRB assay. The class given is functional. The following applies: PC-3, 48 h.
Another data set deals with SK-OV-3. Nature of the data set: Antiproliferative activity against human SKOV3 cells after 48 hrs by SRB assay. The format is functional, cell-based. To be noted: SK-OV-3, 48 h. In a few lines: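 Isogenic pairs: parental SK-OV-3 alongside its Pgp-overexpressing subline MDR-M6-6, and parental HeLa alongside βIII-tubulin-transfected HeLa. Antiproliferative IC50 measured by sulforhodamine B assay, averaged from at least three independent experiments ± SD. Relative resistance is the transduced-line IC50 divided by the parental-line IC50.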

The next data set relates to NCI-H23. The experiment in a line: Cytotoxicity against human NCI-H23 cells assessed as growth inhibition after 48 hrs by SRB assay. The format is functional. To be noted: NCI-H23, 48 h.
The test system of a further data set is SN12C. The experiment in a line: Cytotoxicity against human SN12C cells assessed as growth inhibition after 48 hrs by SRB assay. The class given is functional.
A short description of data set [3]: Cytotoxicity against human EKVX cells assessed as growth inhibition after 48 hrs by SRB assay. The class given is functional.
Data set [4] has as its system MDA-MB-231. Nature of the data set: Antitumor activity against human MDA-MB-231 cells xenografted in athymic nude mouse assessed as tumor free state at 75 mg/kg, ip qd administered every other day started on day 14 for 5 days followed by compound readministration on day 27 measured on day 41. Also noted: dose 75 mg/kg. The format is functional, organism-based. The essentials:
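Female athymic nude mice carried sc MDA-MB-231T tumor fragments staged to about 125 mg. Compound was given ip as a solution in 10% DMSO in saline/Tween 80, with courses beginning day 14 and repeated from day 27. Groups had 8 animals, with 16 vehicle controls. Animals were scored as tumor-free on day 41.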
(In general: Xenograft models place foreign cells or tissue in a host animal.)

The subject of data set [5] is MDA-MB-231. The experiment in a line: Antitumor activity against human MDA-MB-231 cells xenografted in athymic nude mouse assessed as net tumor log cell kill at 50 mg/kg, ip bid administered every other day started on day 14 followed by compound readministration every other day started on day 27. The class given is functional. The following applies: route intraperitoneal. The essentials:
(§2)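 Female athymic nude mice were implanted sc with an MDA-MB-231T tumour fragment, and tumours were staged to about 125 mg. Drug was given ip in 10% DMSO in saline/Tween 80, with courses starting day 14 and repeated from day 27. There were 8 animals per treated group and 16 controls. Read-outs were body weight, deaths, median tumour mass as T/C, days to a predetermined size as T-C/C, and net log cell kill.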

The test system of data set [6] is MDA-MB-435. The description is as §1. The format is functional, cell-based. The following applies: MDA-MB-435, 48 h.
The test system of data set [7] is Mus musculus. Nature of the data set: Toxicity in athymic nude mouse xenografted in human MDA-MB-231 cells assessed as body weight loss at 50 mg/kg, ip bid administered every other day started on day 14 followed by compound readministration every other day started on day 27 (reference value: 6.7%). The class given is organism-based. More on the design: dose 50 mg/kg, route intraperitoneal. To be noted: in vivo.

Data set [8] has as its system MDA-MB-231. The experiment in a line: Antitumor activity against human MDA-MB-231 cells xenografted in athymic nude mouse assessed as tumor growth inhibition at 50 mg/kg, ip qd administered on day 14 for 5 days followed by compound readministration on day 27 measured on day 31 relative to control. The format is functional. The following applies: route intraperitoneal. In a few lines:
as §2

Data set [9] has as its system MDA-MB-231. Nature of the data set: Antitumor activity against human MDA-MB-231 cells xenografted in athymic nude mouse assessed as delay in tumor growth at 50 mg/kg, ip bid administered every other day started on day 14 followed by compound readministration every other day started on day 27 measured on day 31 relative to control. The format is functional. The following applies: route intraperitoneal. In a few lines:
(§3)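 MDA-MB-231T tumor fragments implanted sc in female athymic nude mice and staged to about 125 mg. Dosing was ip in 10% DMSO in saline/Tween 80, with courses starting day 14 and again day 27. Groups had 8 treated animals and 16 controls. Growth delay (T-C/C) is the median days for treated vs control tumors to reach a predetermined size, normalized to control, as %.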

The test system of data set [10] is MDA-MB-231. Nature of the data set: Antitumor activity against human MDA-MB-231 cells xenografted in athymic nude mouse assessed as delay in tumor growth at 50 mg/kg, ip qd administered on day 14 for 5 days followed by compound readministration on day 27 measured on day 31 relative to control. The class given is functional. The following applies: route intraperitoneal. In a few lines:
as §2

In data set [11] the test system is MDA-MB-231. Nature of the data set: Antitumor activity against human MDA-MB-231 cells xenografted in athymic nude mouse assessed as delay in tumor growth at 75 mg/kg, ip qd administered every other day started on day 14 for 5 days followed by compound readministration on day 27 measured on day 31 relative to control. The class given is functional. The following applies: route intraperitoneal. In a few lines:
as §3

In data set [12] the test system is MDA-MB-231. The experiment in a line: Antitumor activity against human MDA-MB-231 cells xenografted in athymic nude mouse assessed as net tumor log cell kill at 75 mg/kg, ip qd administered on day 14 for 5 days followed by compound readministration on day 27. The format is functional. To be noted: route intraperitoneal. The essentials:
as §2

For data set [13], the system named is Mus musculus. The experiment in a line: Toxicity in athymic nude mouse xenografted in human MDA-MB-231 cells assessed as mortality at 50 mg/kg, ip qd administered on day 14 for 5 days followed by compound readministration on day 27. The class given is organism-based. Also noted: dose 50 mg/kg, route intraperitoneal. The following applies: in vivo, 120 h. In a few lines:
as §2

In data set [14] the test system is MDA-MB-231. The experiment in a line: Antitumor activity against human MDA-MB-231 cells xenografted in athymic nude mouse assessed as net tumor log cell kill at 50 mg/kg, ip qd administered on day 14 for 5 days followed by compound readministration on day 27. The format is functional. The following applies: route intraperitoneal. The essentials:
as §2

Data set [15] has as its system MDA-MB-231. Nature of the data set: Antitumor activity against human MDA-MB-231 cells xenografted in athymic nude mouse assessed as tumor growth inhibition at 75 mg/kg, ip qd administered on day 14 for 5 days followed by compound readministration on day 27 measured on day 31 relative to control. To be noted: route intraperitoneal. The format is functional. The essentials:
as §2

Activity calls are given as the source filed them. The calls are words filed in the database; no cut-off is given here.

As a reminder, the GI50 is the concentration that inhibits growth by half. The term EC50 denotes the concentration that produces a half-maximal response. Read a high EC50 as a need for much substance. The IC50 is the concentration that inhibits the measured activity by half. With `COc1ccc(N(C)c2nc(C)nc3c2CC(C)C3)cc1.Cl` (racemic), the GI50 in the data set on MDA-MB-435 [1] was less than 10 nM; in the data set on Hs-578T, less than 10 nM; in the data set on KM12, less than 10 nM; with DU-145, 21.4 nM; in the data set on SNB-75, less than 10 nM; with SK-MEL-5 it was less than 10 nM. Besides, the GI50 in the data set with SNB-19 is 36.9 nM; with SK-MEL-28, less than 10 nM; in the data set on NCI-H226, 31.5 nM; in the data set on IGROV-1, 11 nM; with RPMI-8226, 15.7 nM; in the data set with PC-3 it was 14.6 nM. Moreover, the GI50 came out at 16.4 nM in the data set with NCI-H23, 31.8 nM in the data set on SN12C and 19.6 nM in data set [3]. In data set [2], this compound gave a half-maximal effective concentration (EC50) of 56 nM. The IC50 with SK-OV-3 stood at 38.6 nM.
The T/C is the ratio of treated to control. On to `COc1ccc(N(C)c2nc(C)nc3c2CCC3)cc1.Cl`, for which the outcome with MDA-MB-231 [4] was Active. Also, the GI50 was less than 10 nM in the data set with MDA-MB-435 [1]; less than 10 nM in the data set with Hs-578T; less than 10 nM with KM12; 19.6 nM with DU-145; less than 10 nM with SNB-75; less than 10 nM in the data set on SK-MEL-5. Also, the GI50 is 17 nM with SNB-19; less than 10 nM in the data set with SK-MEL-28; 34.7 nM with NCI-H226; 12.8 nM in the data set with IGROV-1; 14.3 nM in the data set with RPMI-8226; less than 10 nM in the data set with PC-3. The results for the GI50 (in the data set on NCI-H23; with SN12C; in [3]) were 22.3 nM, 33 nM and 34.8 nM, respectively. Further, the LCK in the data set with MDA-MB-231 [5] is given as -1.3; in the data set on MDA-MB-231 [12], -1.1; in the data set on MDA-MB-231 [14], -1.4. Moreover, the IC50 came to 7 nM in the data set with MDA-MB-435 [6] and 11.3 nM with SK-OV-3. Moreover, in the data set with Mus musculus [7], the “%max” value is recorded as 7.8%. Moreover, the T/C amounted to 20% in the data set with MDA-MB-231 [8] and 17% with MDA-MB-231 [15]. Besides, the Activity is recorded as 32% in the data set on MDA-MB-231 [9], 27% with MDA-MB-231 [10], 44% in the data set with MDA-MB-231 [11] and “Non-toxic” in the data set on Mus musculus [13]. The compound further yielded an EC50 in data set [2] of 25.9 nM.

Values taken from ChEMBL document CHEMBL2424583, “Structure-activity relationship and in vitro and in vivo evaluation of the potent cytotoxic anti-microtubule agent N-(4-methoxyphenyl)-N,2,6-trimethyl-6,7-dihydro-5H-cyclopenta[d]pyrimidin-4-aminium chloride and its analogues as antitumor agents” (J Med Chem, 2013).
